Data: ChEMBL document CHEMBL1141721, “Structure-toxicity relationship of aminoglycosides: correlation of 2'-amine basicity with acute toxicity in pseudo-disaccharide scaffolds” (Bioorg Med Chem, 2008)
Converted amounts (≈) assume the structure as drawn.

How the values were obtained:
[1] = Inhibition of Pseudomonas aeruginosa APH(3')-2b assessed as rate of NADH absorbance decrease by pyruvate kinase/lactate dehydrogenase coupled assay
Summary of the method: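 Purified recombinant APH(3')-IIb, affinity-purified on a neomycin B column. ATP consumption followed by pyruvate kinase/lactate dehydrogenase coupling as NADH decrease at 340 nm. Buffer: 50 mM Tris-HCl pH 7.5, 40 mM KCl, 10 mM MgCl2, 1 mM ATP, 2.5 mM PEP. Neamine substrate 1–100 µM, inhibitor 0–1000 µM. 5 min preincubation at 37 °C, started with enzyme. Ki by nonlinear regression.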

[2] = Toxicity in iv dosed ICR mouse assessed as effect on mortality after 4 days; assay type: organism-based; conditions: in vivo
[3] = system: Escherichia coli; test: Antimicrobial activity against Escherichia coli R477-100 by double-microdilution method; assay type: functional
[4] = system: Pseudomonas aeruginosa; test: Antimicrobial activity against Pseudomonas aeruginosa 590 isolate by double-microdilution method; assay type: functional
Summary of the method: (§1)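 Double-microdilution method following NCCLS, starting at 384 µg/mL of compound with doubling dilutions. Run in triplicate (a table footnote says duplicates), with analogous results in three separate experiments.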

[5] = system: Staphylococcus epidermidis; test: Antimicrobial activity against Staphylococcus epidermidis ATCC 12228 by double-microdilution method; assay type: functional; summary of the method: as §1
[6] = system: Bacillus subtilis; test: Antimicrobial activity against Bacillus subtilis by double-microdilution method; assay type: functional; summary of the method: as §1
[7] = system: Pseudomonas aeruginosa; test: Activity of Pseudomonas aeruginosa APH(3')-2b assessed as rate of NADH absorbance decrease by pyruvate kinase/lactate dehydrogenase coupled assay
Summary of the method: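 Recombinant APH(3')-IIb purified on a neomycin B affinity column. Substrate neamine 1–100 μM, inhibitor 0–1000 μM. Preincubation 5 min at 37 °C, then started with enzyme. NADH loss read at 340 nm; Ki by nonlinear regression.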

[8] = system: Escherichia coli; test: Antimicrobial activity against Escherichia coli ATCC 25922 by double-microdilution method; assay type: functional
[9] = system: Pseudomonas aeruginosa; test: Antimicrobial activity against Pseudomonas aeruginosa ATCC 27853 by double-microdilution method; assay type: functional
[10] = system: Escherichia coli; test: Inhibition of translation in Escherichia coli S30 extract by coupled transcription/translation assay; assay type: functional
Summary of the method: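 E. coli S30 extract for circular DNA with pBES-Tluc plasmid, coupled transcription/translation. 25 µL reactions with varied aminoglycoside concentrations, 60 min at 37 °C, then 5 min on ice. Diluted into Tris-phosphate 25 mM pH 7.8 buffer with DTT, CDTA, glycerol, Triton X-100 and BSA. Luciferase luminescence read at once; IC50 fitted from concentration-response curves of at least two independent experiments.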

[11] = system: Pseudomonas aeruginosa; test: Antimicrobial activity against Pseudomonas aeruginosa 584/5 isolate by double-microdilution method; assay type: functional
[12] = system: Escherichia coli; test: Antimicrobial activity against Escherichia coli XL1 expressing APH(3')-1a by double-microdilution method; assay type: functional

For `NC[C@@H]1CC[C@@H](N)[C@@H](O[C@H]2[C@H](O)[C@@H](O)[C@H](N)C[C@@H]2N)O1` [GENTAMINE C1A], the Ki [1] was 650 µM, the LD50 at 96 h [2] was 103 mg/kg and the MIC [3] was 192 µg/mL (≈ 661 µM).
For `NC[C@H]1O[C@H](O[C@H]2[C@H](O)[C@@H](O)[C@H](N)C[C@@H]2N)[C@H](N)[C@H]2OCO[C@@H]21`, the Ki [1] was 642 µM, the LD50 at 96 h [2] was 303 mg/kg and the MIC [3] was > 384 µg/mL.
Molecule `CNC1C(O)C(OC2C(N)CC(N)C(OC3OC(CN)CCC3N)C2O)OCC1(C)O` (stereo not drawn) [GENTAMICIN C1A] has an MIC [4] of 384 µg/mL (≈ 854 µM), an MIC [5] of 6 µg/mL (≈ 13.3 µM) and an MIC [6] of 6 µg/mL (≈ 13.3 µM).
Molecule `NC[C@H]1O[C@H](O[C@H]2[C@H](O)[C@@H](O)[C@H](N)C[C@@H]2N)[C@H](N)[C@@H](O)[C@@H]1O` [NEAMINE] has a Km [7] of 10.3 µM, a kcat [7] of 1.7 s⁻¹ and an LD50 at 96 h [2] of 161 mg/kg. For the same molecule, the MIC [3] was 96 µg/mL (≈ 298 µM).
For `CN[C@@H]1[C@@H](O)[C@@H](O[C@@H]2[C@@H](O)[C@H](O[C@H]3O[C@H](CN)[C@H]4OCO[C@@H]4[C@H]3N)[C@@H](N)C[C@H]2N)OC[C@]1(C)O`, the MIC [4] was 48 µg/mL (≈ 97.3 µM), the MIC [8] was 48 µg/mL (≈ 97.3 µM) and the MIC [5] was 24 µg/mL (≈ 48.6 µM). The MIC [9] was 24 µg/mL (≈ 48.6 µM), the IC50 [10] was 38 nM and the LD50 at 96 h [2] was 226 mg/kg. For the same molecule, the MIC [6] was 12 µg/mL (≈ 24.3 µM), the MIC [11] was 24 µg/mL (≈ 48.6 µM) and the MIC [12] was 12 µg/mL (≈ 24.3 µM). The MIC [3] was 48 µg/mL (≈ 97.3 µM).
